Measurements from ChEMBL document CHEMBL1142961, “Novel selective inhibitors of the zinc plasmodial aminopeptidase PfA-M1 as potential antimalarial agents” (J Med Chem, 2007).

Tests used:
[1] = biological target: T1, Aminopeptidase N (Plasmodium falciparum FcB1/Columbia) (UniProt O96935); assay: Inhibition of Plasmodium falciparum FcB1 M1 aminopeptidase at 10 uM
T1 sequence (whole entry): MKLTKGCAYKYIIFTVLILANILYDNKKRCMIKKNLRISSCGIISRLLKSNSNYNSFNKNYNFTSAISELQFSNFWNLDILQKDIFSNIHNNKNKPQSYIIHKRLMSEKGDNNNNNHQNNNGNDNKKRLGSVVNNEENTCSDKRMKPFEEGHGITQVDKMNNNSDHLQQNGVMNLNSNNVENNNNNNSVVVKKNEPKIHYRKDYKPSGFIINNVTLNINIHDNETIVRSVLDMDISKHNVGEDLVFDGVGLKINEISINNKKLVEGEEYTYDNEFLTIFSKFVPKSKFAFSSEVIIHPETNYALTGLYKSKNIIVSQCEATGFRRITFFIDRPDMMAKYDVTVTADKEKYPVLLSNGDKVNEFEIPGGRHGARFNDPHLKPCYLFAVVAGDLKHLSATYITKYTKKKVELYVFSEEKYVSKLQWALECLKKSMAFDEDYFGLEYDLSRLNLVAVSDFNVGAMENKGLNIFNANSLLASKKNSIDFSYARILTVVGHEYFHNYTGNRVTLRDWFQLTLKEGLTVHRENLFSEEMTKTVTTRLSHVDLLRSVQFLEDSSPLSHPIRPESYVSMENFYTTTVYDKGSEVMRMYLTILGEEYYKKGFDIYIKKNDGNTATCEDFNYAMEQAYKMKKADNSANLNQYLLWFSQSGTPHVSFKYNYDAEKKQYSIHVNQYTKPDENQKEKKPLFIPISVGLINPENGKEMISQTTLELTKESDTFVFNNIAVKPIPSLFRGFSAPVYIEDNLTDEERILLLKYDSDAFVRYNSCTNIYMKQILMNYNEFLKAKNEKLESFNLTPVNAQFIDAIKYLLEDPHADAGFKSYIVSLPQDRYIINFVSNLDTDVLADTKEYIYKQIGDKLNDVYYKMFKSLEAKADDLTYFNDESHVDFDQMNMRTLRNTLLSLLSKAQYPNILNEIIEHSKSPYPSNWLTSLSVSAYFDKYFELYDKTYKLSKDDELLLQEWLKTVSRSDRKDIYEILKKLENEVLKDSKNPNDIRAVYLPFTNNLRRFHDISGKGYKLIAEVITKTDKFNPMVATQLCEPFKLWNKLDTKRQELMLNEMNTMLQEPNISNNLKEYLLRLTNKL
Outline: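 Native enzyme purified from P. falciparum FcB1, diluted 10-fold in 25 mM Tris-HCl pH 7.4. Preincubated with inhibitor for 10 min at room temperature, then Leu-pNA substrate added (0.3 mM stock, Km 0.099 mM). Kinetics followed at 405 nm at room temperature. Initial velocities normalized to a no-inhibitor control. Single-point screen at 10 µM; IC50 from velocity versus inhibitor concentration curves. Bestatin used as reference.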

[2] = biological target: T2, Aminopeptidase N (Sus scrofa) (UniProt P15145); assay: Inhibition of pig kidney microsomal APN at 10 uM
T2 sequence (whole entry): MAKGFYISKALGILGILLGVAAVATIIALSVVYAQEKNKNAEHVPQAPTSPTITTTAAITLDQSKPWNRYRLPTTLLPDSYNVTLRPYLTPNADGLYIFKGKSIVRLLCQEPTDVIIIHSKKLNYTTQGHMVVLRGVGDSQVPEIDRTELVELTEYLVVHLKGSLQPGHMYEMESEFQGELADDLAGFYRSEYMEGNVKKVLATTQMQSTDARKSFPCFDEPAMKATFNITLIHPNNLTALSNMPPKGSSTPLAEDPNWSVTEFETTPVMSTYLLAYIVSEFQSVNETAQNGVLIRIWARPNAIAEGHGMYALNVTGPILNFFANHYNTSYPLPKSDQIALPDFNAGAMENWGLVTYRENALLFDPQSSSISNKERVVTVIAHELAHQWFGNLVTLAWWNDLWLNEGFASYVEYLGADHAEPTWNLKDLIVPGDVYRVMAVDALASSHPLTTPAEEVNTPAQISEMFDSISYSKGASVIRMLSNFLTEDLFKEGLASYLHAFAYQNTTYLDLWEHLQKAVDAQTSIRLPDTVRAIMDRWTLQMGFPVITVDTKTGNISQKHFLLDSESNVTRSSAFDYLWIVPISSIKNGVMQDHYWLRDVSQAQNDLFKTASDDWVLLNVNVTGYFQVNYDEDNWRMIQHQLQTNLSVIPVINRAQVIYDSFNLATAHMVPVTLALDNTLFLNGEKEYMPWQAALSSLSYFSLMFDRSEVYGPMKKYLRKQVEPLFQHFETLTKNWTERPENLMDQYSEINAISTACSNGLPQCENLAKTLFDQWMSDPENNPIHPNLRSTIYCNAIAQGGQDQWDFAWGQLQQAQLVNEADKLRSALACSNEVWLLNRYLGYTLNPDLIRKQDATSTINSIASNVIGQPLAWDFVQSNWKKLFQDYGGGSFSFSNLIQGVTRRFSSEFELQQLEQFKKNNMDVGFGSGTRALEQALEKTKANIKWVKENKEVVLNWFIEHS
Outline: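 Porcine kidney microsomal APN (ammonium sulfate suspension) diluted 600-fold in 25 mM Tris-HCl pH 7.4. Preincubated with inhibitor for 10 min at room temperature, then Leu-pNA added (0.3 mM stock). Hydrolysis followed at 405 nm at room temperature. Rates normalized to a no-inhibitor control. Single point at 10 µM; IC50 from concentration-velocity curves. Bestatin used as reference.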

Compound | inhibition [1] | inhibition [2]
NC(C(=O)NO)C(=O)N1CCC2(CC1)C(=O)NCN2c1ccccc1 (stereo unspecified) | -6% | 43%
O=C(CC(=O)N1CCC2(CC1)C(=O)NCN2c1ccccc1)NO | 5% | 19%
O=C(NO)C(Cc1cccc(Oc2ccccc2)c1)C(=O)NC1Cc2ccccc2C1 (stereo unspecified) | 43% | 72%
O=C(NO)C(Cc1cccc(Oc2ccccc2)c1)C(=O)N1CCN(Cc2ccccc2)CC1 (stereo unspecified) | 84% | 47%
O=C(CC(=O)NCc1cccc(-c2ccccc2)c1)NO | 28% | 66%
O=C(NO)C(Cc1ccccc1)C(=O)N1CCN(c2ccccc2)CC1 (stereo unspecified) | 20% | 46%
O=C(NO)C(Cc1cccc(Oc2ccccc2)c1)C(=O)NCCC(c1ccccc1)c1ccccc1 (stereo unspecified) | 50% | 59%
NC(C(=O)NO)C(=O)NCc1ccc(F)cc1 (stereo unspecified) | 9% | 18%
NC(C(=O)NO)C(=O)NCCC(c1ccccc1)c1ccccc1 (stereo unspecified) | 8% | 62%
O=C(CC(=O)NCc1ccc(C(F)(F)F)cc1)NO | 1% | 40%
NC(C(=O)NO)C(=O)NCc1ccc(Cl)cc1 (stereo unspecified) | 5% | 54%
O=C(NO)C(Cc1ccccc1)C(=O)N1CCC(n2c(=O)[nH]c3ccccc32)CC1 (stereo unspecified) | -1% | 56%
NC(C(=O)NO)C(=O)N1CCc2ccccc2C1 (stereo unspecified) | 49% | 32%
COc1cccc(CC(C(=O)NO)C(=O)NCc2cccc(Oc3ccccc3)c2)c1 (stereo unspecified) | 68% | 69%
O=C(NO)C(Cc1cccc(Oc2ccccc2)c1)C(=O)NC1CCN(Cc2ccccc2)CC1 (stereo unspecified) | 5% | 72%
O=C(CC(=O)NCc1ccc(F)cc1)NO | 6% | 16%
Cc1ccccc1CNC(=O)CC(=O)NO | 32% | 17%
O=C(NO)C(Cc1cccc(Oc2ccccc2)c1)C(=O)N[C@H]1CCN(Cc2ccccc2)C1 (stereo partly specified) | 41% | 86%
O=C(NO)C(Cc1cccc(Oc2ccccc2)c1)C(=O)NCc1cccnc1 (stereo unspecified) | 99% | 85%
NC(C(=O)NO)C(=O)N1CCN(c2ccccc2)CC1 (stereo unspecified) | -2% | 11%
O=C(NO)C(Cc1cccc(Oc2ccccc2)c1)C(=O)N1CCC(n2c(=O)[nH]c3ccccc32)CC1 (stereo unspecified) | 74% | 76%
O=C(CC(=O)NCc1cccc(Oc2ccccc2)c1)NO | 44% | 55%
O=C(NO)C(Cc1ccccc1)C(=O)NC1CCN(Cc2ccccc2)CC1 (stereo unspecified) | 3% | 21%
O=C(NO)C(Cc1ccccc1)C(=O)N1CCN(C(c2ccccc2)c2ccccc2)CC1 (stereo unspecified) | 0% | 14%
O=C(CC(=O)NCCC(c1ccccc1)c1ccccc1)NO | 50% | 87%
O=C(CC(=O)N1CCC2(CCNc3ccccc3O2)CC1)NO | -5% | 27%
O=C(CC(=O)N1CCc2ccccc2C1)NO | -3% | 19%
O=C(CC(=O)N1CCN(Cc2ccccc2)CC1)NO | 8% | 23%
O=C(CC(=O)NCCc1ccccn1)NO | -2% | 16%

Next, values leading:

inhibition [1] | inhibition [2] | Compound
59% | 76% | O=C(NO)C(Cc1ccccc1)C(=O)NCCNc1cccc2ccccc12 (stereo unspecified)
16% | 21% | CC(C)CC(C(=O)NO)C(=O)N1CCC2(CCNc3ccccc3O2)CC1 (stereo unspecified)
-6% | 15% | O=C(NO)C(Cc1ccccc1)C(=O)NCc1cccnc1 (stereo unspecified)
29% | 28% | CC(C)CC(C(=O)NO)C(=O)N1CCN(Cc2ccccc2)CC1 (stereo unspecified)
2% | 37% | NC(C(=O)NO)C(=O)N[C@H]1CCN(Cc2ccccc2)C1 (stereo partly specified)
2% | 19% | O=C(CC(=O)NCc1ccccc1)NO
88% | 98% | Cc1ccccc1CNC(=O)C(CC(C)C)C(=O)NO (stereo unspecified)
76% | 102% | CC(C)CC(C(=O)NO)C(=O)NCCC(c1ccccc1)c1ccccc1 (stereo unspecified)
42% | 93% | CC(C)CC(C(=O)NO)C(=O)NCCNc1cccc2ccccc12 (stereo unspecified)
45% | 39% | NC(C(=O)NO)C(=O)N1CCC(Cc2ccccc2)CC1 (stereo unspecified)
-4% | 11% | CN(CCCCc1ccccc1)C(=O)CC(=O)NO
42% | 60% | CC(C)CC(C(=O)NO)C(=O)N(CCCCc1ccccc1)CC(C)C (stereo unspecified)
15% | 54% | CC(C)CC(C(=O)NO)C(=O)N1CCC(n2c(=O)[nH]c3ccccc32)CC1 (stereo unspecified)
-4% | 30% | CC(C)CC(C(=O)NO)C(=O)NCc1cccnc1 (stereo unspecified)
67% | 75% | O=C(NO)C(Cc1ccccc1)C(=O)NCc1ccc(C(F)(F)F)cc1 (stereo unspecified)
7% | 23% | O=C(CC(=O)N1CCC(Cc2ccccc2)CC1)NO
2% | 16% | NC(C(=O)NO)C(=O)NCCNc1cccc2ccccc12 (stereo unspecified)
2% | 20% | CC(C)CC(C(=O)NO)C(=O)N(C)CCCCc1ccccc1 (stereo unspecified)
23% | 37% | CC(C)CC(C(=O)NO)C(=O)N(C)Cc1ccccc1 (stereo unspecified)
67% | 46% | CN(CCCNC(=O)C(Cc1ccccc1)C(=O)NO)c1ccccc1 (stereo unspecified)
45% | 36% | CN(Cc1ccccc1)C(=O)C(Cc1ccccc1)C(=O)NO (stereo unspecified)
2% | 15% | O=C(CC(=O)NCCCc1ccccc1)NO
69% | 95% | CC(C)CC(C(=O)NO)C(=O)NCc1cccc(-c2ccccc2)c1 (stereo unspecified)
12% | 10% | CN(CCCCc1ccccc1)C(=O)C(N)C(=O)NO (stereo unspecified)
7% | 26% | CC(C)CC(C(=O)NO)C(=O)N1CCC2(CC1)C(=O)NCN2c1ccccc1 (stereo unspecified)
-4% | 9% | CN(Cc1ccccc1)C(=O)CC(=O)NO
76% | 53% | CN(CCCCc1ccccc1)C(=O)C(Cc1ccccc1)C(=O)NO (stereo unspecified)
58% | 86% | CC(C)CC(C(=O)NO)C(=O)N[C@H]1CCN(Cc2ccccc2)C1 (stereo partly specified)
65% | 83% | O=C(NO)C(Cc1ccccc1)C(=O)NCCC(c1ccccc1)c1ccccc1 (stereo unspecified)
